One experiment concerns the target T1, Cannabinoid receptor 1 (Rattus norvegicus, UniProt P20272). As to the kind of experiment: Binding affinity against brain Cannabinoid receptor 1 using [3H]CP-55940 as radioligand at 1.1 nM concentration.
T1 sequence (P20272 whole entry): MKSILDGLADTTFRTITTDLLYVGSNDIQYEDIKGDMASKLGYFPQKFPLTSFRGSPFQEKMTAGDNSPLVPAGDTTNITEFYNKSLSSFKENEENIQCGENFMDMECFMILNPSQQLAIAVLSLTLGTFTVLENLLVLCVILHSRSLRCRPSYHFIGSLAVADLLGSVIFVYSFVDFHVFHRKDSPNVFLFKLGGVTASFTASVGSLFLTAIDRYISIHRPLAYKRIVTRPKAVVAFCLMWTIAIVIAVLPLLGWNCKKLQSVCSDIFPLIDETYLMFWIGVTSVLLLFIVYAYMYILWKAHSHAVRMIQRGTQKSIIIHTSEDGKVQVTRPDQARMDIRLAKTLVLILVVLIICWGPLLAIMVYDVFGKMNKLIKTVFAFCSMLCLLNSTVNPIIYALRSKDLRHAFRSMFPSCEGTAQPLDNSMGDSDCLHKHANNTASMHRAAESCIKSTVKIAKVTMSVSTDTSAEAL
Usually IC50 stands for the concentration needed to halve the response being measured. Read a high IC50 as weaker potency. `Cc1c(C(=O)c2ccc(N=C=S)c3ccccc23)c2ccccc2n1CCN1CCOCC1`: the half-inhibitory concentration (IC50) stood at 690 nM. In other words, the sub-micromolar range.

The target in a further experiment is T1, Cannabinoid receptor 1. Description: Binding affinity against brain cannabinoid receptor 1 using [3H]CP-55940 as radioligand at 0.25 nM concentration. In outline: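 Rat brain P2 membranes (30 µg protein) were suspended in 20 mM potassium diethylmalonate pH 7.5 with 2.25 mM MgCl2 and 0.025% β-cyclodextrin, then incubated with [3H]CP-55940 for 1 h at 30 °C. Compounds came from DMSO stocks diluted through β-cyclodextrin. The reaction was stopped with BSA and glass-fibre filtration. Nonspecific binding was defined with 0.1 µM desacetyllevonantradol. Displacement curves were fitted by nonlinear regression, triplicate points.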
In the case of `O=C(c1cccc2ccccc12)c1cn(CCN2CCOCC2)c2ccccc12`, the half-maximal inhibitory concentration (IC50) was found to be 46 nM.

The molecule `O=C(c1cccc2cc(N=C=S)ccc12)c1cn(CCN2CCOCC2)c2ccccc12` gave a 50% inhibitory concentration (IC50) of 530 nM.

The molecule `O=C(c1ccc(N=C=S)c2ccccc12)c1cn(CCN2CCOCC2)c2ccccc12` returned a concentration for half-maximal inhibition (IC50) of 440 nM.

Consider `O=C(c1cc(N=C=S)cc2ccccc12)c1cn(CCN2CCOCC2)c2ccccc12`, for which the IC50 is 920 nM.

Regarding `O=C(c1cccc2ccccc12)c1cn(CCN2CCOCC2)c2cc(N=C=S)ccc12`, the concentration for half-maximal inhibition (IC50) is 160 nM.

The values are drawn from ChEMBL document CHEMBL1129310, “(Aminoalkyl)indole isothiocyanates as potential electrophilic affinity ligands for the brain cannabinoid receptor” (J Med Chem, 1996).
